Test results reported in ChEMBL document CHEMBL3351654, “Synthesis, biological evaluation, and 3D QSAR study of 2-methyl-4-oxo-3-oxetanylcarbamic acid esters as N-acylethanolamine acid amidase (NAAA) inhibitors” (J Med Chem, 2014).

biological target: T1, N-acylethanolamine-hydrolyzing acid amidase (Rattus norvegicus, UniProt Q5KTC7); test: Inhibition of NAAA in Sprague-Dawley rat lung assessed as inhibition of hydrolysis of 10-cis-heptadecenoylethanolamide by UPLC/MS method; details: read-out: IC50
T1 sequence (Q5KTC7 whole entry): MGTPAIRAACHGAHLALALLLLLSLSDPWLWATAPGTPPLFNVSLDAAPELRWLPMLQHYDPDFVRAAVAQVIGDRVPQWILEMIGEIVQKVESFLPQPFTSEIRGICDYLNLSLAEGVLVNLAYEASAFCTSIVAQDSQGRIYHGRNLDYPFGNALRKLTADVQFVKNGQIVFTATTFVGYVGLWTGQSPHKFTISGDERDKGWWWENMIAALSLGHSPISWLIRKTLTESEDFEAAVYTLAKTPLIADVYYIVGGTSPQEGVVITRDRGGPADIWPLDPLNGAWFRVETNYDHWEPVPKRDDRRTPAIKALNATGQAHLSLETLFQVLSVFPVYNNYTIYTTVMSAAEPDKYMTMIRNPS
How it was run: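 Native NAAA enzyme prepared from rat lungs, not a recombinant construct. The substrate, 10-cis-heptadecenoylethanolamide, is an unnatural fatty acid ethanolamide. Inhibition of its hydrolysis was measured, and the median inhibitory concentration (IC50) was reported.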

SMILES | IC50 [µM]
C[C@@H]1OC(=O)[C@@H]1NC(=O)OCc1ccccc1 | 2.09
C[C@@H]1OC(=O)[C@@H]1NC(=O)OC(C)(C)C | 6.35
CCCCCOC(=O)N[C@H]1C(=O)O[C@H]1C | 0.76
C[C@@H]1OC(=O)[C@@H]1NC(=O)OCCCCCc1ccc(F)cc1 | 0.24
C[C@@H]1OC(=O)[C@@H]1NC(=O)OCCCCCl | 0.288
CCCCC1(OC(=O)N[C@H]2C(=O)O[C@H]2C)COC1 | 3.76
C[C@@H]1OC(=O)[C@@H]1NC(=O)OC1(CCCCc2ccccc2)COC1 | 0.52
C[C@@H]1OC(=O)[C@@H]1NC(=O)OCCCCCCCc1ccccc1 | 0.039
C[C@@H]1OC(=O)[C@@H]1NC(=O)OCC#Cc1ccccc1 | 0.02
C[C@@H]1OC(=O)[C@@H]1NC(=O)OCc1ccc(-c2ccsc2)cc1 | 0.022
C[C@@H]1OC(=O)[C@@H]1NC(=O)OCc1ccc(C2CCCCC2)cc1 | 0.007
C[C@@H]1OC(=O)[C@@H]1NC(=O)OCc1ccc(-c2ccc(F)cc2)cc1 | 0.011
Cc1ccc(-c2ccc(COC(=O)N[C@H]3C(=O)O[C@H]3C)cc2)cc1 | 0.029
C[C@@H]1OC(=O)[C@@H]1NC(=O)OCc1ccc(-c2ccc(C(F)(F)F)cc2)cc1 | 0.036
C[C@@H]1OC(=O)[C@@H]1NC(=O)OCc1ccc(OC2CCCCC2)cc1 | 0.023
C[C@@H]1OC(=O)[C@@H]1NC(=O)OCc1ccc2c(c1)OCO2 | 0.176
CCCCc1ccc(COC(=O)N[C@H]2C(=O)O[C@H]2C)cc1 | 0.015
C[C@@H]1OC(=O)[C@@H]1NC(=O)OCc1ccc(C(C)(C)C)cc1 | 0.022
C[C@@H]1OC(=O)[C@@H]1NC(=O)OCc1ccc(-c2sccc2Br)cc1 | 0.028
Cc1ccc2sc(COC(=O)N[C@H]3C(=O)O[C@H]3C)cc2c1 | 0.013
CCCCCCCC#CCOC(=O)N[C@H]1C(=O)O[C@H]1C | 0.077

same assay, conditions: read-out: pIC50 (converted)

SMILES | IC50 [µM]
C[C@@H]1OC(=O)[C@@H]1NC(=O)OCCCCCc1ccccc1 | 0.0525
C[C@@H]1OC(=O)[C@@H]1NC(=O)OC(C)(C)CCCCc1ccccc1 | 0.316
C[C@@H]1OC(=O)[C@@H]1NC(=O)OCc1ccc(-c2ccccc2)cc1 | 0.00724
C[C@@H]1OC(=O)[C@@H]1NC(=O)OCCCc1ccccc1 | 0.0851
CCCCCCCOC(=O)N[C@H]1C(=O)O[C@H]1C | 0.0447
C[C@@H]1OC(=O)[C@@H]1NC(=O)OCCCOCc1ccccc1 | 0.0513
C[C@@H]1OC(=O)[C@@H]1NC(=O)OCCOCCc1ccccc1 | 0.148
C[C@@H]1OC(=O)[C@@H]1NC(=O)OCc1ccc(-c2ccsc2)cc1 | 0.0209
